What was measured:
[1] = molecular target: GABA-A receptor; anion channel; assay: In vitro potency measured against [3H]diazepam at the benzodiazepine receptor in rat
In short: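 Male Sprague-Dawley rats (175-250 g); cerebral cortex homogenized in 50 mM Tris-HCl pH 7.4 and washed by repeated centrifugation at 2000g. Membranes incubated with 2 nM [3H]diazepam for 60-90 min at 0-4 °C, then filtered. Nonspecific binding defined with 10 µM flunitrazepam. Six or more concentrations; IC50 from Hill plots; mean of at least three determinations.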

[2] = molecular target: GABA-A receptor; anion channel; assay: In vitro inhibition of [3H]flunitrazepam binding to rat GABA-A Benzodiazepine receptor; format: protein-complex assay
[3] = test system: Mus musculus; assay: Convulsant effects in mice treated with PTZ (40 mg/kg) dose; format: functional
[4] = Partition coefficient (logP); format: physicochemical; conditions: octanol/water
In short: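 Crude octanol/water log P calculated from tabulated fragmentation constants; for one hydroxy analogue also determined experimentally.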

[5] = test system: Mus musculus; assay: Antagonism of Diazepam (2.5 mg/kg) anticonvulsant effects in mice treated with PTZ (80 mg/kg); format: functional
In short: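 Male NIH mice in groups of 10 received graded ip doses in Emulphor/saline 1:9, or vehicle. Diazepam 2.5 mg/kg ip followed 15 min later, then PTZ 80 mg/kg 15 min after that. ED50 is the dose antagonizing diazepam's protection against tonic/clonic convulsions in 50% of mice. Highest dose tested was 30 or 40 mg/kg.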

Q: Which IC50 [1] does the source give for Nc1ccc2[nH]c3c[nH]c4c5ccccc5nc-4c3c2c1 here?
A: 44 nM

Q: With CCc1nc2c3ccccc3[nH]c2c2c1[nH]c1ccccc12 as the molecule, how does the IC50 [1] read?
A: 250 nM

Q: With Cc1cccc2[nH]c3c4c5ccccc5nc-4c[nH]c3c12 as the molecule, how does the IC50 [1] read?
A: > 5000 nM

Q: Which IC50 [2] does the source give for CC(C)(C)C(=O)Oc1ccc2c(c1)[nH]c1c3c4ccccc4nc-3c[nH]c12 here?
A: 200 nM

Q: And the ED50 [3]?
A: 17.5 mg/kg

Q: With Brc1ccc2[nH]c3c4c5ccccc5nc-4c[nH]c3c2c1 as the molecule, how does the IC50 [1] read?
A: 750 nM

Q: For Cc1cccc2c1[nH]c1c3c4ccccc4nc-3c[nH]c12, which IC50 [1] is on record?
A: 83 nM

Q: For O=[N+]([O-])c1ccc2[nH]c3c[nH]c4c5ccc(Cl)cc5nc-4c3c2c1, which IC50 [1] is on record?
A: 126 nM

Q: For Cn1c2ccccc2c2[nH]cc3nc4ccccc4c-3c21, which IC50 [1] is on record?
A: 157 nM

Q: Which IC50 [1] does the source give for Clc1ccc2[nH]c3c[nH]c4c5cccc(Cl)c5nc-4c3c2c1 here?
A: 310 nM

Q: Which results are given for Clc1ccc2c(c1)[nH]c1c2ncc2[nH]c3ccccc3c21?
A: logP [4]: 4.58; ED50 [3]: > 30 mg/kg

Q: With Oc1cccc2[nH]c3c4c5ccccc5nc-4c[nH]c3c12 as the molecule, how does the IC50 [1] read?
A: 578 nM

Q: For Oc1ccc2[nH]c3c4c5ccccc5nc-4c[nH]c3c2c1, which IC50 [1] is on record?
A: 114 nM

Q: And the ED50 [3]?
A: > 40 mg/kg

Q: And the ED50 [5]?
A: > 40 mg/kg

Q: With Cc1ccc2[nH]c3c4c5ccccc5nc-4c[nH]c3c2c1 as the molecule, how does the IC50 [1] read?
A: 224 nM

Q: For Nc1ccc2[nH]c3c[nH]c4c5cc(Cl)ccc5nc-4c3c2c1, which IC50 [1] is on record?
A: > 350 nM

Q: With Nc1ccc2[nH]c3c[nH]c4c5ccc(Cl)cc5nc-4c3c2c1 as the molecule, how does the IC50 [1] read?
A: 98 nM

Q: Which IC50 [1] does the source give for O=[N+]([O-])c1ccc2[nH]c3c[nH]c4c5ccccc5nc-4c3c2c1 here?
A: 4 nM

Q: With c1ccc(COc2ccc3[nH]c4c5c6ccccc6nc-5c[nH]c4c3c2)cc1 as the molecule, how does the IC50 [1] read?
A: 1600 nM

Q: With c1ccc(COc2ccc3c(c2)[nH]c2c3ncc3[nH]c4ccccc4c32)cc1 as the molecule, how does the IC50 [1] read?
A: > 4000 nM

Q: For c1ccc2c(c1)[nH]c1c2ncc2[nH]c3ccccc3c21, which logP [4] is on record?
A: 3.87

Q: With O=[N+]([O-])c1ccc2[nH]c3c[nH]c4c5cc(Cl)ccc5nc-4c3c2c1 as the molecule, how does the IC50 [1] read?
A: 1190 nM

Q: With Brc1cccc2c1[nH]c1c3c4ccccc4nc-3c[nH]c12 as the molecule, how does the IC50 [1] read?
A: 28 nM

Q: Which IC50 [1] does the source give for COc1cccc2[nH]c3c4c5ccccc5nc-4c[nH]c3c12 here?
A: 250 nM

Q: With Brc1ccc2c(c1)[nH]c1c3c4ccccc4nc-3c[nH]c12 as the molecule, how does the IC50 [1] read?
A: 19 nM

Q: What about the logP [4] of the same molecule?
A: 4.73

Q: And the ED50 [3]?
A: > 40 mg/kg

Q: What about the ED50 [5] of the same molecule?
A: > 40 mg/kg

Q: Which IC50 [1] does the source give for Cn1c2ccccc2c2c3nc4ccccc4c-3[nH]cc21 here?
A: 1140 nM

Q: For Brc1ccc2[nH]c3cnc4c5ccccc5[nH]c4c3c2c1, which IC50 [1] is on record?
A: 6 nM

Q: With O=S(=O)(O)c1ccc2[nH]c3c(ncc4[nH]c5ccc(S(=O)(=O)O)cc5c43)c2c1 as the molecule, how does the IC50 [1] read?
A: 5000 nM

Q: Which results are given for Fc1ccc2[nH]c3c4c5ccccc5nc-4c[nH]c3c2c1?
A: IC50 [1]: 6 nM; logP [4]: 4.01; ED50 [3]: > 30 mg/kg

Q: For c1ccc(COc2cccc3[nH]c4c5c6ccccc6nc-5c[nH]c4c23)cc1, which IC50 [1] is on record?
A: > 4000 nM

Q: Which results are given for Cc1ccc2c(c1)[nH]c1c3c4ccccc4nc-3c[nH]c12?
A: IC50 [1]: 8 nM; logP [4]: 4.53; ED50 [3]: > 40 mg/kg; ED50 [5]: > 40 mg/kg

Q: For Fc1ccc2c(c1)[nH]c1c3c4ccccc4nc-3c[nH]c12, which logP [4] is on record?
A: 4.01

Q: What about the ED50 [3] of the same molecule?
A: > 30 mg/kg

Q: What about the ED50 [5] of the same molecule?
A: > 30 mg/kg

Q: What does the source list for Oc1ccc2c(c1)[nH]c1c3c4ccccc4nc-3c[nH]c12?
A: IC50 [1]: 6 nM; logP [4]: 0.95; ED50 [3]: > 40 mg/kg; ED50 [5]: > 40 mg/kg

Q: Which IC50 [1] does the source give for Brc1ccc2[nH]c3c(ncc4[nH]c5ccc(Br)cc5c43)c2c1 here?
A: > 320 nM

Q: Which IC50 [1] does the source give for COc1ccc2c(c1)[nH]c1c3c4ccccc4nc-3c[nH]c12.Cl here?
A: 8 nM

Q: And the logP [4]?
A: 4.04

Q: And the ED50 [3]?
A: 7 mg/kg

Q: And the ED50 [5]?
A: 3.9 mg/kg

Source: ChEMBL document CHEMBL1124900, “Synthesis of substituted 7,12-dihydropyrido[3,2-b:5,4-b']diindoles: rigid planar benzodiazepine receptor ligands with inverse agonist/antagonist properties” (J Med Chem, 1990)
